In the library only some 4.5% were active in any assay of this set; here they are far more common.
OX1R antag-1: OX1R (HCRTR1) antagonists, primary screen, fluorescence, CHO/OX1R cells, Fluo-8 calcium, orexin A; Orexin/Hypocretin receptor type 1 (Homo sapiens), O43613; Fluo-8 calcium fluorescence; inhibition, % at 5 µM; 0.43% of 330,000 active;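 active = inhibition above its plate's threshold, mean inhibition of all tested compounds on the plate plus 3 SD, cut at about 37% in these data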;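 also: 0% = orexin A challenge wells and 100% = SB-334867-A antagonist wells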
OX1R antag-2: antagonists of human orexin 1 receptor (OX1R); Orexin/Hypocretin receptor type 1 (Homo sapiens), O43613; OX1R-expressing cells, FRET antagonist read-out; inhibition, % at 6.6 µM; 1.8% of 330,000 active; AID 485270, 2010; in the data active = inhibition mostly above about 38%, no sharp cut-off; inactive = mostly below about 40%;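 also: 0% = agonist challenge alone and 100% = reference antagonist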
GPR7 antag: GPR7 receptor antagonists, primary screen, cell-based, fluorescence, single concentration; GPR7-expressing cells, fluorescence antagonist assay; 1.1% of 290,000 active; Neuropeptides B/W receptor type 1 (Homo sapiens), P48145; inhibition, % at 4.4 µM; in the data active = inhibition above about 16%, passing the limit was not always enough;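 also: cells stimulated with the agonist NPW; 0% = agonist with vehicle and 100% = vehicle without agonist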
Target sequence (P48145 whole entry, looked up): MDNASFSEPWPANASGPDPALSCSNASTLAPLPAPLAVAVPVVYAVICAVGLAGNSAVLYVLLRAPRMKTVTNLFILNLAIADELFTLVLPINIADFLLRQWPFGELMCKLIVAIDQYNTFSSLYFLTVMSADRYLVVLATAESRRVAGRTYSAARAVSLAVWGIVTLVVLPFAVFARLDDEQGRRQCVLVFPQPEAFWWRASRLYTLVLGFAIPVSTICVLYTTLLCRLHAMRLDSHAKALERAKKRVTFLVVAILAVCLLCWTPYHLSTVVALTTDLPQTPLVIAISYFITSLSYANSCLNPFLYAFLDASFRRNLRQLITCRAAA
TAAR1 antagonist: human TAAR1 antagonists, primary screen, Fluo-8 calcium fluorescence, CHO RD-HGA16 cells | inhibition, % at 3 µM | Trace amine-associated receptor 1 (Homo sapiens), Q96RJ0 | antagonist | 1.5% of 360,000 active;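 active = inhibition above a per-plate cutoff, the mean inhibition of test compounds on that plate plus 3 SD, cut at about 49% in these data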;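 also: 0% = DMSO plus EC80 beta-PEA response and 100% = DMSO alone without agonist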
Target sequence (Q96RJ0 whole entry, looked up): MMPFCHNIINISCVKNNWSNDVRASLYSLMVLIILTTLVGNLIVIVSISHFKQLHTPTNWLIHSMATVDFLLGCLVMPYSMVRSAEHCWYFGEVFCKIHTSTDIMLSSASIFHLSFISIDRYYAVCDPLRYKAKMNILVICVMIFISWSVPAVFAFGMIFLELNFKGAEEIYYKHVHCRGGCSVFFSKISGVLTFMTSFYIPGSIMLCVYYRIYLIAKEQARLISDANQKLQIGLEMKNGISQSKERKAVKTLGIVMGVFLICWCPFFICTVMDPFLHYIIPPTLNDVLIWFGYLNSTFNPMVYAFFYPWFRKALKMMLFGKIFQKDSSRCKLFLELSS
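Assay system: CHO-derived RD-HGA16 cells stably expressing human TAAR1 plus Gα16. Timing: 140 s kinetic read after compound, 140 s after agonist. Technique: kinetic Fluo-8 calcium fluorescence measurement. Measure: % inhibition of agonist calcium response.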
CHO parental Ca: ATP-evoked calcium signal inhibitors, parental CHO, primary screen, counter-screen for OX1R antagonist project, cell-based, fluorescence, Fluo-8 calcium dye; parental CHO-K1, ATP-induced calcium, Fluo-8 fluorescence; inhibition, % at 5.6 µM; 0.63% of 330,000 active; AID 463079, 2010;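 active = inhibition above that plate's mean sample inhibition plus 3 SD, cut at about 26% in these data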;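 also: 0% = ATP-challenged DMSO wells and 100% = DMSO wells without ATP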
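Material: parental CHO cells / Compound: single nominal dose of 5.6 µM per compound / Signal: Fluo-8 fluorescence / Replicates: singlicate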
TAAR1 agonist: human TAAR1 agonists, primary screen, Fluo-8 calcium fluorescence, CHO RD-HGA16 cells | Trace amine-associated receptor 1 (Homo sapiens), Q96RJ0 | vehicle wells 0%, saturating PEA agonist 100% | activation, % at 3 µM | 0.99% of 360,000 active | AID 624467, 2012;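 active = activation above the mean activation of all test compounds in the run plus 3 SD, cut at about 38% in these data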
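Signal – calcium-sensitive Fluo-8 signal, excitation 470-495, emission 515-575 nm · System – RD-HGA16 (CHO) cells co-expressing Gα16 and hTAAR1 · Incubation – 17-24 h seeding, 75 min 37 °C dye, 30 min RT · Compound dosing – 3 µM single concentration · Repeats – no replicates (n 1)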
nonsel antag count: nonselective antagonists in TAAR1 counter-screen cells, counter-screen for hTAAR1 antagonist project, cell-based, fluorescence, calcium. inhibition, % at 3 µM. shares compounds with TAAR1 antagonist. 77% of 2,400 active. counterscreen cell line, antagonist mode. AID 651780, 2012; in the data active = inhibition above about 22%;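 also: CHO-Ga16 host cells stimulated with ATP at an EC80 level; 0% = agonist EC80 plus vehicle and 100% = vehicle without agonist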
TAAR1 antag conf: human TAAR1 antagonists, retest of hits, confirmation, cell-based, fluorescence | shares compounds with TAAR1 antagonist | TAAR1-expressing cells, fluorescence antagonist read-out | inhibition, % at 3 µM | 40% of 2,400 active | AID 651785, 2012; in the data active = inhibition above about 49%;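 also: CHO-Ga16 host cells challenged with agonist PEA near its EC80; 0% = agonist at EC80 plus vehicle and 100% = vehicle with no agonist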
Ga16 ag counter: calcium activation in Ga16-expressing cells, counter-screen for TAAR1 antagonist project, cell-based, fluorescence; shares compounds with TAAR1 antagonist; agonist counterscreen; activation, % at 3 µM; 18% of 2,400 active; AID 651953, 2012; in the data active = activation above about 12%;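 also: 0% = vehicle wells and 100% = saturating stimulus response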
TAAR1 ag counter: TAAR1 activation by candidate antagonists – cell-based, fluorescence, counter-screen for TAAR1 antagonist project. hTAAR1 cell line, agonist mode. shares compounds with TAAR1 antagonist. 2% of 2,400 active. activation, % at 3 µM; in the data active = activation above about 37%;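 also: CHO cells stably expressing TAAR1 with calcium dye readout; 0% = DMSO vehicle and 100% = full agonist response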
Numbers without * were called inactive; x = no result given.

SMILES	OX1R antag-1	OX1R antag-2	GPR7 antag	TAAR1 antagonist	CHO parental Ca	TAAR1 agonist	nonsel antag count	TAAR1 antag conf	Ga16 ag counter	TAAR1 ag counter
CCN(C[C@H]1N[C@@](Cc2ccccc2)(C(=O)OC)[C@H]2C(=O)N(C)C(=O)[C@@H]12)S(=O)(=O)c1ccc(OC(F)(F)F)cc1	-23	-2	x	64*	-9	12	26*	42	7	4
Cc1ccc(Nc2ccc(C(=O)NC3CCCCC3)cn2)cc1	-30	27	-21	-9	-2	-3	x	x	x	x
Cc1ccc(SCC(=O)Nc2cccc(-c3nnc(-c4ccco4)o3)c2)cc1	-8	19	-5	65*	-27	12	38*	52*	10	8
CC(C)(C)OC(=O)N1CCC[C@@H]1C(=O)N1CCC[C@H]1C(=O)NCc1ccccc1	x	x	x	-15	x	1	x	x	x	x
CCN(C[C@H]1N[C@@](Cc2ccccc2)(C(=O)OC)[C@H]2C(=O)N(C)C(=O)[C@@H]12)S(=O)(=O)c1ccc(C(F)(F)F)cc1	-28	-4	x	75*	-30	14	23*	46	8	9
COc1ccccc1N(Cc1ccccc1)S(=O)(=O)c1cccc(C(=O)Nc2ccccn2)c1	-11	33	-25	75*	-21	0	17	39	5	9
Cc1ccc(S(=O)(=O)N2C[C@]3(O)C[C@@H]4C(=O)N(c5ccccc5)C(=O)[C@@H]4C[C@]3(OC(=O)Nc3cccs3)C2)cc1	x	x	x	-18	x	1	x	x	x	x
COc1ccc(C(=O)Nc2cccc3ccccc23)cc1	-10	22	10	-2	-11	1	x	x	x	x
COc1ccc(CN2CCCC2C(=O)Nc2ccc(OC)c(OC)c2)cc1OC (stereo not drawn)	-13	16	-2	-3	-2	4	x	x	x	x
COc1cc(NC(=O)c2cc3ccccc3o2)ccc1NC(=O)c1ccco1	-16	12	-11	64*	5	15	26*	51*	8	14
COc1cccc(C(=O)NCC(c2cccs2)N2CCOCC2)c1 (stereo not drawn)	-4	0	x	100*	-6	-3	13	-2	1	5
Brc1ccc2nc(-c3ccc(CN4CCC5(CC4)CNc4ccccc45)cc3)c(-c3ccccc3)nc2c1	x	x	x	49*	x	5	26*	39	3	5
COCCN(C(=O)c1csnn1)C(C(=O)NC1CCCCC1)c1ccccc1F (stereo not drawn)	-18	11	3	-4	-16	0	x	x	x	x
CCOC(=O)Cc1csc(/N=C/c2c(O)n(-c3ccccc3C(F)(F)F)c(=O)c3ccccc23)n1	-43	15	-3	75*	-21	16	34*	56*	9	9
O=C(/C=C/c1cn(-c2ccccc2)nc1-c1cccs1)NCCN1CCOCC1	-30	13	0	53*	-22	21	28*	37	9	9
FC(F)Sc1ccc(N=C2NN=C(c3ccc4c(c3)OCCO4)CS2)cc1	-1	6	-4	-4	4	4	x	x	x	x
Cc1cc(=O)[nH]c(SCC(=O)O)c1C#N	-3	1	-13	-5	-3	8	x	x	x	x
CN(c1ccc(NC(=O)Cc2cn(C)c3ccccc23)cc1)c1ccccn1	x	x	x	1	x	-2	x	x	x	x
O=C(NCc1ccc2c3c(cccc13)C(=O)N2)c1cccs1	x	x	-6	-8	x	3	x	x	x	x
COc1ccc(/C=N/NC(=O)c2cc3c(ccc4ccccc43)o2)c(OC)c1	x	x	5	63*	x	1	22*	44	4	2
Cc1ccc(N(Cc2cc3ccc(C)cc3[nH]c2=O)C(=O)c2ccco2)c(C)c1	-32	1	-7	104*	-23	0	12	-1	3	5
O=C(N/N=C/c1ccccc1[N+](=O)[O-])c1cccs1	-6	32	-6	12	-8	2	x	x	x	x
O=C1Nc2cnc(Cl)nc2Nc2ccc(Cl)cc21	x	x	x	3	x	1	x	x	x	x
O=C1c2ccccc2C(c2nnnn2Cc2ccccc2)N1CCc1c[nH]c2ccccc12 (stereo not drawn)	x	x	x	72*	x	17	40*	62*	10	14
Cc1c(NC(=O)c2cc(-c3ccc(F)cc3)nc3ccccc23)c(=O)n(-c2ccccc2)n1C	-26	6	x	61*	-19	15	25*	46	8	10
O=C(Nc1ccc2nc(SCc3ccc(Cl)cc3)sc2c1)c1ccccc1C(=O)N1CCOCC1	9	25	2	76*	-15	20	34*	54*	11	12
Cn1cc(Br)c(NC(=O)/C=C/C(=O)O)n1	1	2	-20	-24	-8	0	x	x	x	x
CCOC(=O)c1cc2c(=O)n3cccc(C)c3nc2n(Cc2ccco2)c1=NC(=O)c1cccnc1	x	x	3	39	x	14	x	x	x	x

Compound activity deposited in PubChem BioAssay by The Scripps Research Institute Molecular Screening Center.
